Compound activity deposited in PubChem BioAssay by several laboratories.
Hits are enriched below; roughly 3.1% of the tested compounds scored in any of these assays.
MBD2 inh: blocks human MBD2 binding to methylated DNA; 0.31% of 370,000 active; AID 686964; inhibition, % at 4.4 µM; TR-FRET, MBD2 binding to methylated oligonucleotide; Q9UBB5; in the data active = inhibition above about 13%
Target sequence (Q9UBB5 whole entry, looked up): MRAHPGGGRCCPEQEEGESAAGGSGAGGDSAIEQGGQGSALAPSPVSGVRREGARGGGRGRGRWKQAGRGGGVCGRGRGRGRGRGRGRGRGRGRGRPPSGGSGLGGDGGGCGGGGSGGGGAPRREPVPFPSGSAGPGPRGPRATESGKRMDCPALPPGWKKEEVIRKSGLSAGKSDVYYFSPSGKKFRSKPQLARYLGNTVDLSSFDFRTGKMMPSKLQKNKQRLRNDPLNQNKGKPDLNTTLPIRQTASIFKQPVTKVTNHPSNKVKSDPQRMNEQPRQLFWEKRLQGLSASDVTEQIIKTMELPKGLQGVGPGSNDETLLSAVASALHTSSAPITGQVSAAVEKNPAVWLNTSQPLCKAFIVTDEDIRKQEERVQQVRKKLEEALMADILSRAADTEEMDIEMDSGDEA
rCAG binder: molecules binding r(CAG) RNA repeats. r(CAG) RNA repeat, TO-PRO-1 dye displacement fluorescence. inhibition, % at 3 µM. 1.3% of 370,000 active;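 active = inhibition above the plate cutoff, the mean of all test compounds on that plate plus 3 SD, cut at about 35% in these data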;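 also: higher means more dye released from RNA so lower well fluorescence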
ATG4B inhibitor: blocks human ATG4B protease cleavage of LC3 substrate. ATG4B cleavage of LC3-PLA2, NBD-HPC fluorescence, 1 h. Q9Y4P1. 0.51% of 340,000 active. inhibition, % at 8.33 µM. AID 504462; in the data active = inhibition above about 40%
UHRF1 MBD2 ctr: blocks human UHRF1 binding to methylated DNA; 0.75% of 370,000 active; Q96T88; inhibition, % at 4.4 µM; AID 687016; UHRF1 binding to methylated oligo, TR-FRET; in the data active = inhibition above about 21%;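 also: UHRF1 SRA domain binding a hemimethylated CpG hairpin DNA probe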
LEDGF integ inh: blocks HIV-1 LEDGF/p75-dependent DNA integration | 0.64% of 370,000 active | inhibition, % at 3.7 µM | AID 743269 | TR-FRET IN-LEDGF/p75 DNA integration, Eu/Cy5;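 active = inhibition above the screen-wide mean plus 3 SD, cut at about 13% in these data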;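 also: signal is the Cy5 over europium emission ratio at 671 and 618 nm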
CSN inh: CSN deneddylation inhibition; 0.38% of 360,000 active; Purified CSN, SCF-Nedd8-OG deneddylation, fluorescence polarization; Q92905; inhibition, % at 12.5 µM;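 active = pattern-corrected inhibition above about 35%, with an unprinted fluorescence ratio check between 0.5 and 1.5, limit read from the data, passing the limit was not always enough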
Target sequence (Q92905 whole entry, looked up, one chain of several): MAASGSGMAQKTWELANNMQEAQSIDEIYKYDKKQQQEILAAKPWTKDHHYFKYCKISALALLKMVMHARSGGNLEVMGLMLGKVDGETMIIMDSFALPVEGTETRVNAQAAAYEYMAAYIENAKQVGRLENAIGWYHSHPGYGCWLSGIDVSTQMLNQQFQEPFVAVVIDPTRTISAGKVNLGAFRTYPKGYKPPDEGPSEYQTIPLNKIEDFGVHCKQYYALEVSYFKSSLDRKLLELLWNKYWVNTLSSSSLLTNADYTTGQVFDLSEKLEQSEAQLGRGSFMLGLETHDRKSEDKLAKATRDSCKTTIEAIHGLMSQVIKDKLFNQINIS
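Assay system: HEK293T-derived human Csn5 enzyme; quantity: 0.24 nM enzyme; medium: Tris/NaCl/DTT buffer, pH 7.5; also added: substrate SCFSkp2-Nedd8OG, 10 nM; doses: 12.5 µM compound; schedule: 90 min reaction at room temperature; signal: FP; read-out: % inhibition of substrate cleavage by Csn5; benchmarks: substrate-only high control, full reaction low control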
Of the large screens only hits and unclear results are named; the others gave an inactive call; ! = not active in a repeat.

CCOC(=O)Cc1nnc(NC(=O)Nc2ccccc2)s1	rCAG binder 35
CCOc1ccc(-n2c(SCC(=O)Nc3cccc4ccccc34)nnc2-c2cccs2)cc1	none (no result: ATG4B inhibitor, CSN inh)
O=C(N/N=C/c1ccc2c(c1)OCO2)c1cc(-c2ccco2)nc2ccccc12	CSN inh 43
O=C1CC(=O)N(Cc2cccs2)C(=O)N1	none
CCCc1ccc(Oc2cc(C)nc(N3CCOCC3)n2)cc1	CSN inh 94
Cc1cccc(Oc2cc([N+](=O)[O-])cc3c2C(=O)Nc2ccccc2O3)c1	CSN inh 38.7
CCOC(=O)c1sc(N)c(C#N)c1COC(=O)CNC(=O)c1cc(OC)c(OC)c(OC)c1	CSN inh 71
C[C@@H]1CN([C@@H](C)CO)C(=O)CCCn2nncc2CO[C@@H]1CN(C)C(=O)Nc1ccccc1C(F)(F)F	UHRF1 MBD2 ctr 21.8 (no result: ATG4B inhibitor)
CC1CCCC(C)N1C(=O)c1cc2ncc(CCCl)cn2n1 (stereo unspecified)	UHRF1 MBD2 ctr 50.8
O=C1CSc2ccc(C(=O)N3CCCC(C(=O)N4CCN(c5ccc(F)cc5)CC4)C3)cc2N1 (stereo unspecified)	none (no result: ATG4B inhibitor, CSN inh)
O=C1CC(c2ccccc2)CC(=O)C1=CN1CCCC1 (stereo unspecified)	UHRF1 MBD2 ctr 67.7
CN(CCc1ccccc1)C(=O)c1ccc(NC(=O)Cc2ccc(NC(=O)C3CCCN(C(=O)CCc4ccccc4)C3)cc2)cc1 (stereo unspecified)	UHRF1 MBD2 ctr 37
Cc1cc(C)nc(NS(=O)(=O)c2ccc(NC(=O)COc3ccccc3F)cc2)n1	none
Cn1c(=O)n(Cc2ccccc2)c2ccccc21	none
Cc1ccccc1-c1nn[nH]n1	none
COc1ccccc1N1CCN(S(=O)(=O)c2cccs2)CC1	UHRF1 MBD2 ctr 39
COc1ccc(Cc2nnc(SCC(=O)Nc3c(C)cccc3C)[nH]c2=O)cc1	none
Cc1ccc(C(=O)NC2CCS(=O)(=O)C2)cc1S(=O)(=O)N1CCCCCC1 (stereo unspecified)	UHRF1 MBD2 ctr 23
O=C(Nc1ccc(NC(=O)c2ccco2)c(Cl)c1)c1ccccc1	UHRF1 MBD2 ctr 42
CN(C)c1ccc(/C=C2\SC(=O)N(CCc3nnc(N)s3)C2=O)cc1	none
CC(C)[C@H]1CN=C2N(C[C@H](C)NC(=O)CCC3CCCCC3)[C@H](Cc3ccc(O)cc3)CN21	CSN inh 74.4
COc1ccc([C@H]2OC(=O)C[C@H]2C(=O)N2CCN(C(=O)C3CCCO3)CC2)cc1OC (stereo partly specified)	none (no result: ATG4B inhibitor, CSN inh)
O=C(Cn1nnc(-c2ccccc2F)n1)Nc1ccc(Cl)cc1	none (no result: ATG4B inhibitor, CSN inh)
COc1ccc2cc3c(nc2c1)OCC3	UHRF1 MBD2 ctr 20.8
CC(=O)CC[C@H]1CC[C@]2(CCCN(C(=O)c3ccco3)C2)O1	none (no result: ATG4B inhibitor, CSN inh)
CC1(OC(=O)C2CCCC2)C(=O)C=C2C=C3CCCCN3C=C2C1=O (stereo unspecified)	none (no result: MBD2 inh, rCAG binder, UHRF1 MBD2 ctr, LEDGF integ inh)
Cc1cc(N/C=C/C(=O)c2cccc3ccccc23)no1	none
O=C1Nc2ccccc2Oc2cc([N+](=O)[O-])cc(Oc3ccccc3)c21	CSN inh 36.0
CCn1cc(C(=O)N2CCN(Cc3ccc(C)cc3)CC2)c(=O)c2ccc(C)nc21	none (no result: ATG4B inhibitor, CSN inh)
O=C(Nc1cc(S(=O)(=O)N2CCOCC2)ccc1N1CCCC1)c1cc2c(s1)CCCC2	none (no result: rCAG binder, ATG4B inhibitor, CSN inh)
COc1ccc(-c2c(C(F)(F)F)[nH]n3c(=O)cc(-c4ccccc4)nc23)cc1	rCAG binder 38
COc1ccc(CC(N)c2csc(NC(=O)Nc3ccc(OC)cc3)n2)cc1 (stereo unspecified)	none (no result: ATG4B inhibitor)
CCCCNC(=O)C1(C(=O)c2ccc(OC)cc2)CC(c2ccccc2C(F)(F)F)=NO1 (stereo unspecified)	none (no result: ATG4B inhibitor, CSN inh)
COc1cc(/C=C2/SC(=Nc3ccc(O)cc3)NC2=O)cc(OC)c1O	none
Fc1ccc(CN2CCN(c3ncccn3)CC2)cc1	CSN inh 37
COc1ccc(/C=C2\CC3(OC(=O)c4ccco4)CCCN2C3)cc1 (stereo unspecified)	none (no result: ATG4B inhibitor, CSN inh)
COC(=O)[C@@]12CCCCC3=C1N(CCC3)C(=O)[C@H]2CC(=O)NCC1CCCCC1	none (no result: ATG4B inhibitor, CSN inh)
C[C@H]1CN([C@@H](C)CO)C(=O)c2cc(NC(=O)Cc3ccccc3)ccc2O[C@H]1CN(C)Cc1ccccc1	none
Cn1cccc1/C=C1\SC(=S)N(CC(=O)O)C1=O	CSN inh 49
CN(Cc1ccccc1)C(=O)OCc1cn(Cc2ccc(F)c(F)c2)nn1	none (no result: ATG4B inhibitor, CSN inh)
c1ccc(Cn2ccc3ccc(-c4ccc5ccn(Cc6ccc(-c7ccccc7)cc6)c5c4)cc32)cc1	none (no result: ATG4B inhibitor, CSN inh)
O=[N+]([O-])c1c(Cl)cc(Cl)cc1Cl	none (no result: ATG4B inhibitor, CSN inh)
CCOC(=O)C1=C(C)N=c2s/c(=C\c3cccn3C)c(=O)n2C1c1cccc(OC)c1OC (stereo unspecified)	CSN inh 46
COc1cc(C(C)=O)ccc1OCC(=O)N1CCc2ccccc2C1	CSN inh 92
COc1ccccc1-c1cnc(C(O)c2cc(Cl)cc(Cl)c2)[nH]1 (stereo unspecified)	UHRF1 MBD2 ctr 22 (no result: ATG4B inhibitor)
Cc1ccc(S(=O)(=O)NCCNC(=O)C2CCCNC2=O)cc1 (stereo unspecified)	UHRF1 MBD2 ctr 21
CNC(=O)COC(=O)c1cc(-c2ccco2)nc2ccccc12	LEDGF integ inh 16
Cc1c[nH]c2cccc(-c3cccc4ccccc34)c12	none (no result: ATG4B inhibitor, CSN inh)
COc1ccc(C2(C(=O)Nc3ccc(S(=O)(=O)Nc4nc(C)cc(C)n4)cc3)CCCC2)cc1OC	UHRF1 MBD2 ctr 42.8
Cc1noc(NS(=O)(=O)c2ccc(NC(=O)CSc3nnc(-c4ccccc4)n3C3CCCCC3)cc2)c1C	rCAG binder 63.3
O=C(Nc1cccc([N+](=O)[O-])c1)c1cccc(C(=O)Nc2cccc([N+](=O)[O-])c2)c1	none
CC(C)NC(=O)C1(C)CN(S(C)(=O)=O)CC(=O)N1CCOc1ccccc1 (stereo unspecified)	UHRF1 MBD2 ctr 40 (no result: ATG4B inhibitor)
O=C(Nc1ccc(C(=O)O)cc1)/C(=C\C=C\c1ccccc1)NC(=O)c1ccccc1Cl	rCAG binder 37
CC(C)c1ccc(NC(=O)C2CCCCC2C(=O)O)cc1 (stereo unspecified)	none
C#CCN(C(=O)CC1C(=O)NCCN1C/C=C/c1ccccc1)C1CCCCC1 (stereo unspecified)	UHRF1 MBD2 ctr 44
Cc1cc2c(cc1C)CSC(c1ccccc1O)SC2	none
C=CCNC(=O)c1ccc(Cn2c(=S)[nH]c3cc4c(cc3c2=O)OCO4)cc1	CSN inh 56
CCc1ccc(/C=C2/SC(=S)N(CCC(=O)Nc3cccc(C(=O)O)c3)C2=O)cc1	none
C[C@H]1CN([C@@H](C)CO)C(=O)CCCn2nncc2CO[C@@H]1CN(C)Cc1ccccc1	UHRF1 MBD2 ctr 34.5 (no result: ATG4B inhibitor)
O=C1Cc2ccccc2C(=O)N1c1ccc(F)cc1Cl	UHRF1 MBD2 ctr 36.6
O=C(c1cc(F)ccc1F)N1CCC(Oc2cccnc2)CC1	none (no result: ATG4B inhibitor, CSN inh)
O=C(Cc1csc(NC(=O)Nc2cccc(Cl)c2)n1)NCc1cccnc1	none
O=C(Nc1ccccc1)c1ccccc1NS(=O)(=O)c1ccc(Cl)s1	rCAG binder 60
COC(=O)[C@H]1C[C@]2(C(/C=C(\C)CCC=C(C)C)S(=O)(=O)c3ccccc3)c3ccccc3N[C@H]2N1 (stereo partly specified)	none (no result: rCAG binder, ATG4B inhibitor, CSN inh)
